Experimental data: PubChem BioAssay
Active and inactive are the calls of the source.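 How the source made its calls, unless noted: active means potentiation averaged over duplicate wells exceeding buffer-only control mean by more than 3 SD; inactive means the rest.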

system: not listed separately; assay: thallium flux activation in parental CHO cells, counter-screen for KCNQ1 potentiator project (AID 493006;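 active means duplicate-averaged activation above buffer control mean plus 5 SD of those controls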;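 on activation: fluorescence ratio of max minus min over baseline after K+ and Tl+ depolarization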); conditions: parental CHO-K1 cells, FluxOR thallium flux, at 10 µM; hits give high values
How it was run: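 Benchmarks – buffer and R-L3 controls · Assay system – untransfected host CHO-K1 cells with FluxOR thallium dye · Measure – fluorescence change ratio scaled 0% buffer, 100% R-L3 · Technique – kinetic thallium-flux fluorescence · Timing – overnight 37 °C plating, 90 min RT dye, 20 min compound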

| SMILES | activation | outcome |
| --- | --- | --- |
| CC(C)C1Cc2c(sc3[nH]c(=S)n(Cc4ccccc4)c(=O)c23)CO1 (stereo not given) | 404% (active) | – |
| Cc1ccc(-n2c(=S)[nH]c3c(oc4ccccc43)c2=O)cc1C | 160% (active) | – |
| COC(=O)c1ccc(CSc2ncnc3sc(C)c(C)c23)o1 | 155% (active) | – |
| CN(C)C(=S)NC(=O)c1cccc(Cl)c1 | – | inactive |
| Cc1ccc(Cl)cc1NC(=S)N/N=C/c1cccc2ccccc12 | – | inactive |
| O=C(NC(=S)Nc1ccccc1F)c1ccc(Br)o1 | 230% (active) | – |
| CCOc1ccc(C(=O)NC(=S)N(Cc2ccccc2)Cc2ccccc2)cc1 | 395% (active) | – |
| Cc1ccc(C)c(S(=O)(=O)NCC(=O)N2CCCC2)c1 | – | inactive |
| O=c1[nH]cc(S(=O)(=O)c2ccccc2)[nH]1 | – | inactive |
| COc1cccc(OC)c1OCCOCCN1CCN(C)CC1 | – | inactive |
| O=c1[nH]cc(N=Cc2cc(Cl)cc(Cl)c2O)c(=O)[nH]1 | 188% (active) | – |
| COc1ccccc1OCCc1nnc(N)s1 | – | inactive |
| COc1cccc2sc(NNC(=O)c3nc4ccccc4s3)nc12 | 300% (active) | – |
| CCC1CCCCN1C(=S)NC(=O)c1cccs1 (stereo not given) | 470% (active) | – |
| C=CCn1c(O)c(N=NC(=S)Nc2cccc(OC)c2)c2ccccc21 | 186% (active) | – |
| CCCCn1c(SCC(=O)/C(C#N)=C(\C)N)nc2ccccc2c1=O | – | inactive |
| COc1ccc([N+](=O)[O-])cc1NC(=O)c1cccnc1 | – | inactive |
| O=C(/C=C/c1ccco1)NC(=S)Nc1ccccc1O | – | inactive |
| O=C(NC(=S)N1CCN(c2ccc([N+](=O)[O-])cc2Cl)CC1)c1ccco1 | – | inactive |
| CC(/C=N/n1c(C2CCCCC2)n[nH]c1=S)=C\c1ccccc1 | – | inactive |

| SMILES | activation | outcome |
| --- | --- | --- |
| CCCN(C(=O)c1cn(-c2ccccc2)nc1-c1ccc(OC)cc1)C1CCS(=O)(=O)C1 (stereo not given) | – | inactive |
| CCOC(=O)c1sc(N2N=C(C)C(N=Nc3cccc(C)c3)C2=O)nc1C (stereo not given) | – | inactive |
| CC1CCN(C(=S)NC(=O)c2cccc([N+](=O)[O-])c2)CC1 | 207% (active) | – |
| Cc1[nH]n(-c2cccc3ccccc23)c(=O)c1/C=N/c1sc2c(c1C#N)CCC2 | 204% (active) | – |
| CCc1ccc2nc(N(CCCN(C)C)C(=O)c3ccc(S(=O)(=O)N4CCCc5ccccc54)cc3)sc2c1 | – | inactive |
| CC(NC(=O)c1ccncc1)C(C)(C)C (stereo not given) | – | inactive |
| CCN(c1ccccc1)S(=O)(=O)c1ccc(OC)c(OC)c1 | 167% (active) | – |
| O=C(NC(=S)N(CCc1ccccc1)CCc1ccccc1)c1ccco1 | 408% (active) | – |
| COc1cccc2sc(Nc3nnc(-c4ccccc4Cl)o3)nc12 | – | inactive |
| O=C(NC(=S)Nc1ccccc1N1CCOCC1)c1cccc([N+](=O)[O-])c1 | – | inactive |
| COc1cccc2sc(N(CCCN(C)C)C(=O)c3ccc(S(=O)(=O)N4CCCc5ccccc54)cc3)nc12 | – | inactive |
| CN1CCN(C(=O)/C(=C/c2ccccc2)c2ccccc2)CC1 | – | inactive |
| O=C(/C=C/c1ccccc1Cl)c1ccccc(=O)c1O | 214% (active) | – |
| O=Cc1cc2ccccc2nc1SCCCF | – | inactive |
| O=c1c2cc(Cl)ccc2nc(-c2ccccc2)n1O | 298% (active) | – |
| Cc1ccc(C(C(=O)NC2CCCCC2)N(Cc2cccnc2)C(=O)C2COc3ccccc3O2)o1 (stereo not given) | – | inactive |
| CC(C)n1c(O)c(N=NC(=O)C2COc3ccccc3O2)c2ccccc21 (stereo not given) | 234% (active) | – |
| COc1ccc(/C=C2\SC(=S)N(NS(=O)(=O)c3ccc(C)cc3)C2=O)c(OC)c1 | 138% (active) | – |
| CCOC(=O)Cc1csc(NC(=S)NC(=O)c2ccc(F)cc2)n1 | – | inactive |
| CSC(=S)N/N=C/c1ccc(Br)cc1 | 172% (active) | – |

biological target: Potassium voltage-gated channel subfamily KQT member 1 (Homo sapiens) (UniProt P51787); assay: KCNQ1 potassium channel potentiators, confirmation, FluxOR thallium flux, CHO cells, duplicates (AID 493007); conditions: KCNQ1 cell line, FluxOR thallium flux fluorescence, at 10 µM; hits give high values, % of reference activator effect, buffer zero;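 on outcome: cells depolarized by a potassium plus thallium sulfate stimulus after compound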
How it was run: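 Material: CHO cells stably expressing the KCNQ1 potassium channel / Times: dye 90 min then compound 20 min, both at room temperature / Detection: kinetic thallium influx fluorescence with FluxOR dye, 10 s baseline, 110 s post-stimulus / Benchmarks: buffer-only wells as 0% and R-L3 activator as 100% / Replicates: each compound tested in duplicate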

Potassium voltage-gated channel subfamily KQT member 1 (Homo sapiens), sequence (P51787 whole entry, looked up): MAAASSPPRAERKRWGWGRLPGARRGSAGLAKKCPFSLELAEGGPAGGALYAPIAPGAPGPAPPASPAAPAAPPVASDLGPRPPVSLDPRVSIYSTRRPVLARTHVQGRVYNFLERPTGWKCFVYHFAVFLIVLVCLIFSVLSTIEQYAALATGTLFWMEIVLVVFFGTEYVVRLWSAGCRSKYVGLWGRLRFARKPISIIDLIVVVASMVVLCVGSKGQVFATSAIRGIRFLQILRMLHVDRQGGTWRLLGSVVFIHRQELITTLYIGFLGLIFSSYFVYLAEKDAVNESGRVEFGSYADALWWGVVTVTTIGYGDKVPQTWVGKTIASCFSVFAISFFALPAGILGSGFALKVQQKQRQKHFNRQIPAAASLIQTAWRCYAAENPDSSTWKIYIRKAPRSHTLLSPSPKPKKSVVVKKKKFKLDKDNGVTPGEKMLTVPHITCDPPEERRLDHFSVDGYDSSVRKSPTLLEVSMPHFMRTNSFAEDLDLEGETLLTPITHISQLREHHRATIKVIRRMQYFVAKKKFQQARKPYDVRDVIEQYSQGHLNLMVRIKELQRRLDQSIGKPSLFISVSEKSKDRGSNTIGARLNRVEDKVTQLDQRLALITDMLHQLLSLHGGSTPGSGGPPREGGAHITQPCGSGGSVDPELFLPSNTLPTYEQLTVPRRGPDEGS

| SMILES | potentiation | outcome |
| --- | --- | --- |
| CC(C)C1Cc2c(sc3[nH]c(=S)n(Cc4ccccc4)c(=O)c23)CO1 (stereo not given) | 128% (active) | – |
| Cc1ccc(-n2c(=S)[nH]c3c(oc4ccccc43)c2=O)cc1C | 23.5% (active) | – |
| COC(=O)c1ccc(CSc2ncnc3sc(C)c(C)c23)o1 | 24% (active) | – |
| CN(C)C(=S)NC(=O)c1cccc(Cl)c1 | 19% (active) | – |
| Cc1ccc(Cl)cc1NC(=S)N/N=C/c1cccc2ccccc12 | 32% (active) | – |
| O=C(NC(=S)Nc1ccccc1F)c1ccc(Br)o1 | 55.5% (active) | – |
| CCOc1ccc(C(=O)NC(=S)N(Cc2ccccc2)Cc2ccccc2)cc1 | 296% (active) | – |
| Cc1ccc(C)c(S(=O)(=O)NCC(=O)N2CCCC2)c1 | – | inactive |
| O=c1[nH]cc(S(=O)(=O)c2ccccc2)[nH]1 | – | inactive |
| COc1cccc(OC)c1OCCOCCN1CCN(C)CC1 | – | inactive |
| O=c1[nH]cc(N=Cc2cc(Cl)cc(Cl)c2O)c(=O)[nH]1 | – | inactive |
| COc1ccccc1OCCc1nnc(N)s1 | – | inactive |
| COc1cccc2sc(NNC(=O)c3nc4ccccc4s3)nc12 | 191% (active) | – |
| CCC1CCCCN1C(=S)NC(=O)c1cccs1 (stereo not given) | 216% (active) | – |
| C=CCn1c(O)c(N=NC(=S)Nc2cccc(OC)c2)c2ccccc21 | 85.5% (active) | – |
| CCCCn1c(SCC(=O)/C(C#N)=C(\C)N)nc2ccccc2c1=O | – | inactive |
| COc1ccc([N+](=O)[O-])cc1NC(=O)c1cccnc1 | – | inactive |
| O=C(/C=C/c1ccco1)NC(=S)Nc1ccccc1O | – | inactive |
| O=C(NC(=S)N1CCN(c2ccc([N+](=O)[O-])cc2Cl)CC1)c1ccco1 | – | inactive |
| CC(/C=N/n1c(C2CCCCC2)n[nH]c1=S)=C\c1ccccc1 | 270% (active) | – |

| SMILES | potentiation | outcome |
| --- | --- | --- |
| CCCN(C(=O)c1cn(-c2ccccc2)nc1-c1ccc(OC)cc1)C1CCS(=O)(=O)C1 (stereo not given) | – | inactive |
| CCOC(=O)c1sc(N2N=C(C)C(N=Nc3cccc(C)c3)C2=O)nc1C (stereo not given) | 31% (active) | – |
| CC1CCN(C(=S)NC(=O)c2cccc([N+](=O)[O-])c2)CC1 | 41.5% (active) | – |
| Cc1[nH]n(-c2cccc3ccccc23)c(=O)c1/C=N/c1sc2c(c1C#N)CCC2 | 122% (active) | – |
| CCc1ccc2nc(N(CCCN(C)C)C(=O)c3ccc(S(=O)(=O)N4CCCc5ccccc54)cc3)sc2c1 | – | inactive |
| CC(NC(=O)c1ccncc1)C(C)(C)C (stereo not given) | – | inactive |
| CCN(c1ccccc1)S(=O)(=O)c1ccc(OC)c(OC)c1 | 150% (active) | – |
| O=C(NC(=S)N(CCc1ccccc1)CCc1ccccc1)c1ccco1 | 364% (active) | – |
| COc1cccc2sc(Nc3nnc(-c4ccccc4Cl)o3)nc12 | 112% (active) | – |
| O=C(NC(=S)Nc1ccccc1N1CCOCC1)c1cccc([N+](=O)[O-])c1 | – | inactive |
| COc1cccc2sc(N(CCCN(C)C)C(=O)c3ccc(S(=O)(=O)N4CCCc5ccccc54)cc3)nc12 | – | inactive |
| CN1CCN(C(=O)/C(=C/c2ccccc2)c2ccccc2)CC1 | – | inactive |
| O=C(/C=C/c1ccccc1Cl)c1ccccc(=O)c1O | 134% (active) | – |
| O=Cc1cc2ccccc2nc1SCCCF | – | inactive |
| O=c1c2cc(Cl)ccc2nc(-c2ccccc2)n1O | 82.5% (active) | – |
| Cc1ccc(C(C(=O)NC2CCCCC2)N(Cc2cccnc2)C(=O)C2COc3ccccc3O2)o1 (stereo not given) | – | inactive |
| CC(C)n1c(O)c(N=NC(=O)C2COc3ccccc3O2)c2ccccc21 (stereo not given) | 66.5% (active) | – |
| COc1ccc(/C=C2\SC(=S)N(NS(=O)(=O)c3ccc(C)cc3)C2=O)c(OC)c1 | 77.5% (active) | – |
| CCOC(=O)Cc1csc(NC(=S)NC(=O)c2ccc(F)cc2)n1 | – | inactive |
| CSC(=S)N/N=C/c1ccc(Br)cc1 | 38% (active) | – |
